ChEMBL document CHEMBL1629504, “Synthesis, antitrichinnellosis and antiprotozoal activity of some novel thieno[2,3-d]pyrimidin-4(3H)-ones containing benzimidazole ring” (2010)
Activity calls are given as the source filed them. No cut-off for these calls is given here.

Key:
Trichinella spiralis [1] = assay: Antitrichinellosis activity against Trichinella spiralis assessed as parasites viability at 5 ug/ml after 24 hrs by stereomicroscopy; format: functional
Method in brief: (§1)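 Encapsulated larvae, 100 per 1 ml physiological solution (Campbell's method), exposed to compound dissolved in DMSO at 5 µg/ml; incubated in a humid thermostatted chamber at 37 °C. Larval vitality checked by stereomicroscopy at 24 and 48 h.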

Trichinella spiralis [2] = assay: Antitrichinellosis activity against Trichinella spiralis assessed as parasites viability at 5 ug/ml after 48 hrs by stereomicroscopy; format: functional; method in brief: as §1
Giardia muris = assay: Antiprotozoal activity against Giardia muris infected in white mouse assessed as presence of cysts in mouse faeces at 0.5 ug/ml, po after 5 days by microscopy; format: functional, organism-based; settings: Feces
Method in brief: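 Infected white mice (five per group) dosed p.o. once daily by thin metal oesophageal probe, 0.5 µg/ml pro die as 0.5 ml DMSO solution, for 5 days; untreated and DMSO-only control groups. After the course, faeces stained with Lugol's solution and examined microscopically for cysts.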

Paramecium caudatum = assay: Antiprotozoal activity against Paramecium caudatum assessed as parasites viability at 1 ug/ml after 15-20 mins by stereomicroscopy; format: functional
Method in brief: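 Paramecia from dry-hay maceration culture; 2–3 drops of culture added to a drop of compound in DMSO (1 µg/ml) in a Petri dish. Motility and cell integrity followed stereomicroscopically over minutes after addition.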

SMILES | Efficacy (Trichinella spiralis [1]) [%] | Efficacy (Trichinella spiralis [2]) [%] | Activity (Giardia muris) | Activity (Paramecium caudatum)
CCOC(=O)c1sc2nc(CCSc3nc4ccccc4n3CC)[nH]c(=O)c2c1C | 39.07 | 59.75 | Active | Active
O=c1[nH]c(CCSc2nc3ccccc3n2[N+](=O)[O-])nc2sc3c(c12)CCCC3 | 90.1 | 90.1 | Active | Active
CCCn1c(SCCc2nc3sc4c(c3c(=O)[nH]2)CCCC4)nc2ccccc21 | 84.8 | 90.05 | Active | Active
CCOC(=O)c1sc2nc(CCSc3nc4cc(Cl)ccc4[nH]3)[nH]c(=O)c2c1C | 0 | 5.09 | Active | Active
Cn1c(SCCc2nc3sc4c(c3c(=O)[nH]2)CCCC4)nc2ccccc21 | 40.05 | 89.9 | Active | Active
O=c1[nH]c(CCn2cnc3cc([N+](=O)[O-])ccc32)nc2sc3c(c12)CCCC3 | 95.05 | 95.05 | Active | Active
CCOC(=O)c1sc2nc(CCSc3nc4cc([N+](=O)[O-])ccc4[nH]3)[nH]c(=O)c2c1C | 50 | 80.05 | Active | Active
CCOC(=O)c1sc2nc(CCn3cnc4ccccc43)[nH]c(=O)c2c1C | 79.8 | 85.3 | Active | Active
CCCSc1ccc2[nH]c(NC(=O)OC)nc2c1 [ALBENDAZOLE] | 10.6 | 14.8 | – | –
